H69AR inhibit = blocks growth of human H69AR lung tumor cells | H69AR lung tumor viability, ATP luminescence, 72 h; stronger effect = lower value | viability, % at 10 µM | 6% of 85,000 active | AID 598;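 active means viability at or below 40%; inactive means viability above 40%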;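 further: multidrug resistant small cell line overexpressing MRP-1 efflux transporter; 100% = mean luminescence of untreated control wells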
Fibroblast inh = blocks proliferation of human lung fibroblasts | LL 47 human lung fibroblast viability, ATP luminescence; stronger effect = lower value | AID 719 | 1.1% of 85,000 active | viability, % at 10 µM;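 active means viability at or below 50% in the single dose screen; inactive means viability above 50%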;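 further: compound exposure lasted 72 h before the ATP readout; 100% = median luminescence of untreated cell-only wells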
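Benchmarks: Cell-only wells, no compound | Test system: LL 47 human lung fibroblasts, passage 12 or lower | Input: 1,150 cells/well | Measured by: CellTiter-Glo luminescence measuring cellular ATP | Medium: IMEM, 15% FBS supplement | Schedule: Overnight attachment after seeding, then 72 h compound exposure at 37 °C | Doses: Compound addition at 0.1% DMSO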
PTEN del growth = growth suppressors of cells with PTEN tumor suppressor deletion | viability, % at 10 µM | 1.2% of 140,000 active | HCT116 PTEN-null viability, CellTiter-Glo, 60 h; stronger effect = lower value;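 active means viability at or below a set limit, 4 SD under the median of all tested compounds, cut at about 3.7% in these data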;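 further: PTEN knockout HCT116 line with beta catenin targeted HCT116 as companion control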
bCat KO growth = beta-catenin-lacking colon tumor cell growth suppression | HCT116 beta-catenin knockout viability, CellTiter-Glo, 60 h; stronger effect = lower value | viability, % at 10 µM | 1.5% of 140,000 active;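 active means viability at or under a set limit, the compound median less 4 SD, cut at about 6% in these data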;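 further: 0% = Hyamine 1622 control at 20 µM and 100% = untreated cell control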
HUVEC prolif 384 = human endothelial cell proliferation inhibition; HUVEC proliferation, CellTiter-Glo luminescence, 72 h; stronger effect = lower value; viability, % at 10 µM (by protocol); 1.1% of 86,000 active; AID 648;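 active means viability at or below 30%; inactive means viability above 30%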;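 further: 100% = median luminescence of DMSO-only cell control wells on each plate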
Numbers without * were called inactive; x = no result given. Only a selection was taken, and hits are over-represented in it overall.

SMILES	H69AR inhibit	Fibroblast inh	PTEN del growth	bCat KO growth	HUVEC prolif 384
Cc1nn(C)c(C)c1NC(=O)CSc1nc(Cc2ccccc2)nc2c1cnn2-c1ccccc1	5.3*	87	x	x	87
Cc1cc(Nc2ccccc2)nc(-c2ccccc2O)n1	x	x	28	45	x
COc1ccc(C2CC(c3c(O)cc(C)oc3=O)=NCCS2)c(OC)c1 (centres undefined)	24*	48*	9	10	48
Cc1cc(O)c(C2=Nc3ccccc3SC(c3ccc(Cl)cc3)C2)c(=O)o1 (centres undefined)	x	x	30	40	x
CC(C)C1Oc2ccccc2N(CC(=O)N(Cc2ccccn2)CC2CCCO2)C1=O (centres undefined)	71	93	92	98	103
CCCn1c(NC(=O)c2ccc(Cl)c(S(=O)(=O)N3CCCC3)c2)nc2ccccc21	10.0*	56	9	8	41
Cc1ccc(CN(CC2CCCO2)C(=O)CN2C(=O)C(C(C)C)Oc3ccccc32)o1 (centres undefined)	38*	92	73	73	106
COC(=O)C1=C(O)C(C(=O)OC)C(c2ccc(C)cc2)C(C#N)(C#N)C1c1ccc(C)cc1 (centres undefined)	4.0*	83	18	21	80
CCS(=O)(=O)c1nc(S(=O)(=O)c2ccc(Cl)cc2)c(N2CCc3ccccc3C2)s1	x	x	38	48	x
c1ccc(Cn2nnnc2C(c2ccccc2)N2CCN(c3nc4ccccc4s3)CC2)cc1 (centres undefined)	80	95	68	71	121
Oc1ccc2ccccc2c1/C=N/Nc1ccccc1	x	x	73	82	x
CCOC(=O)Nc1ccc(C)cc1Br	109.3	106.6	0.2*	0.4*	104.0
CCCn1c(NC(=O)c2cccc(C)c2C)nc2ccccc21	25*	56	10	16	53
CCNC(=O)c1c(C)[nH]c(C(=O)OCC)c1C	93	112	97	95	99
CCn1c(NC(C)=O)nc2ccccc21	94	103	95	99	83
O=C(CCN1Cc2ccccc2C1)c1ccc2c(c1)OCCO2	1.0*	79	80	77	98
CCOC(=O)c1sc(=NC(=O)c2ccc(OC)c(OC)c2)n(C)c1C	20*	97	67	85	77
CCN(CC)CCN(Cc1cc2cc3c(cc2[nH]c1=O)OCCO3)C(=O)NC1CCCCC1	35*	93	83	90	89
CCC1(C)OCC(Cn2c3ccccc3c3ccccc32)O1 (centres undefined)	25*	86	92	77	65
O=S1(=O)CCC(NC(=S)N2CCOCC2)C1 (centres undefined)	x	x	98	98	x
Cc1cc(NC2CCCCC2)nc(-c2ccccc2O)n1	38*	90	78	86	74
CCOC(=O)N1CCC(N2CCN(S(=O)(=O)c3ccc(Cl)cc3)CC2)CC1	27*	98	87	84	100
C=CCn1c(SCC(=O)c2[nH]c(C)c(C(=O)OC)c2C)nc2scc(-c3ccc(OC)c(OC)c3)c2c1=O	x	x	2.5*	4.1*	x
Cc1cc2ccccc2n2c(SCC(=O)Nc3ccc(S(=O)(=O)N4CCC(C)CC4)cc3)nnc12	x	x	74	77	x
COCCn1c(SCC(=O)N2CC(=O)Nc3ccccc32)nc2ccccc21	x	x	90	94	x
SMILES	H69AR inhibit	Fibroblast inh	PTEN del growth	bCat KO growth	HUVEC prolif 384
CCOC(=O)c1cnc2ccc(OCC)cc2c1N1CCN(c2ccccc2OC)CC1	29*	87	77	72	67
CC(=O)O[C@@H]1[C@@]2(C)O[C@H]2CC[C@]23O[C@H]2[C@H](OC3=O)C2=C(C)C(=O)O[C@@]21O	x	x	96	99	x
COc1ccc(/C=C/C(=O)NCC(=O)N/N=C/c2cc(Br)ccc2OCc2ccccc2)cc1	7.4*	78	60	62	46
CCOC(=O)/C(=N/Nc1ccccc1)Sc1nnc(CCc2ccccc2)n1-c1ccccc1	x	x	85	86	x
Cc1nc(Cl)c(C(=O)NC(C)(C)C)c(C)c1Cl	x	x	102	93	x
CCOC(=O)CCC(NC(=O)CCCCCCCC(=O)NC(CCC(=O)OCC)C(=O)OCC)C(=O)OCC (centres undefined)	x	x	95	90	x
Cc1ccc(S(=O)(=O)Cn2nnnc2C(C(C)C)N2CCN(c3nc4ccccc4s3)CC2)cc1 (centres undefined)	27*	92	76	68	85
O=C(CCN1CCc2ccccc2C(c2ccccc2)C1)c1ccc2c(c1)OCCO2 (centres undefined)	1.6*	91	42	71	86
CCOC(=O)C(NCCc1ccccc1F)(NC(C)=O)C(F)(F)F (centres undefined)	x	x	95	91	x
O=C(CS(=O)(=O)c1ccccc1)c1ccc2c(c1)OCCO2	89	90	94	98	83
O=C(NC1CCCCC1)N(CCN1CCOCC1)Cc1cc2cc3c(cc2[nH]c1=O)OCCO3	80	87	87	90	85
CCOC(=O)c1[nH]c(C)c(C(=O)Nc2ccccc2C)c1C	26*	65	20	20	60
Cc1cc(N/N=C/c2c(O)ccc3ccccc23)nc(-c2ccccc2O)n1	x	x	4	2.9*	x
Cc1cc(C)cc(N(CCC(=O)Nc2nnc(C)s2)S(=O)(=O)c2ccc(Cl)cc2)c1	x	x	45	65	x
CCOC(=O)c1[nH]c(C)c(C(=O)Nc2cc(Cl)ccc2C)c1C	24*	59	16	15	65
O=C(NCc1nc2ccccc2[nH]1)c1ccc(Cl)c(S(=O)(=O)N2CCCC2)c1	76	99	93	87	89
CCOC(=O)c1[nH]c(C)c(C(=O)OCCN2C(=O)c3ccccc3C2=O)c1C	34*	101	99	94	79
O=C(c1ccc(Br)o1)N1CCN(c2ccc3nnc(-c4ccccc4)n3n2)CC1	74	85	37	37	64
CCOC(=O)c1nnc(-c2cccs2)nc1Oc1ccccc1C(=O)OC	31*	97	97	97	74
CCOC(=O)c1nn(-c2ccccc2)c(C#N)c1NC(=O)c1nn(CC)cc1Br	69	96	86	87	85
CCOC(=O)c1nnc(-c2cccs2)nc1Oc1ccc(Cl)cc1	52	94	110	94	76
O=C(O)CCC(=O)c1ccc2c(c1)OCCO2	103	95	82	97	97
COc1ccc(-n2nnnc2SCC(=O)c2ccc(O)c(O)c2)cc1	26*	89	24	21	61
CCN(CC)CC(C)CNC(=O)CN1C(=O)CSc2ccc(S(=O)(=O)N3CCOCC3)cc21 (centres undefined)	x	x	92	91	x
Cc1ccc2cc(CN(CC3CCCO3)C(=O)NC3CCCCC3)c(=O)[nH]c2c1C (centres undefined)	28*	82	81	85	83
O=S(=O)(c1ccc(Br)cc1)N1CCN(c2ccc3nnc(-c4ccccc4)n3n2)CC1	30*	101	33	24	82
CCOC(=O)c1c(NC(=O)c2nn(CC)cc2Br)c(C#N)nn1-c1ccccc1	40*	93	84	85	81

Screens as filed in PubChem.
